Values after ≈ are worked out from the molar mass of the structure shown.

We go through 2 compounds from ChEMBL document CHEMBL1671676, “In vitro activity of nemonoxacin, a novel nonfluorinated quinolone, against 2,440 clinical isolates” (2009).

What all share (format): functional
Experiment [1] relates to Klebsiella pneumoniae. The experiment can be described thus: Antibacterial activity against Klebsiella pneumoniae assessed as percent cumulative susceptible isolates at minimum inhibitory concentration of 8 ug/ml by CLSI broth microdilution method. Set-up: scale not given: the % may be the effect or the level left.
For experiment [2], the system named is Staphylococcus epidermidis. The experiment can be described thus: Antibacterial activity against methicillin-susceptible Staphylococcus epidermidis assessed as percent cumulative susceptible isolates at minimum inhibitory concentration of 0.03 ug/ml by CLSI broth microdilution method. Set-up: scale not given: the % may be the effect or the level left.
Experiment [3] concerns Stenotrophomonas maltophilia. The experiment can be described thus: Antibacterial activity against Stenotrophomonas maltophilia by CLSI M7-A7 broth microdilution method.
For experiment [4], the system named is Klebsiella pneumoniae. The experiment can be described thus: Antibacterial activity against Klebsiella pneumoniae assessed as percent cumulative susceptible isolates at minimum inhibitory concentration of 128 ug/ml by CLSI broth microdilution method. Also noted: scale not given: the % may be the effect or the level left.
Experiment [5] concerns Pseudomonas aeruginosa. The experiment can be described thus: Antibacterial activity against Pseudomonas aeruginosa assessed as percent cumulative susceptible isolates at minimum inhibitory concentration of 256 ug/ml by CLSI broth microdilution method. Set-up: scale not given: the % may be the effect or the level left.
In experiment [6] the test system is Staphylococcus aureus. Briefly: Antibacterial activity against hospital-associated methicillin-resistant Staphylococcus aureus assessed as percent cumulative susceptible isolates at minimum inhibitory concentration of 1 ug/ml by CLSI broth microdilution method. Set-up: scale not given: the % may be the effect or the level left. In short, it runs like this: (§1)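 Clinical isolates tested by CLSI broth microdilution using 96-well panels of doubling drug dilutions in cation-adjusted Mueller-Hinton broth with 5% lysed horse blood. MIC was read from these panels. Panel quality control used CLSI ATCC strains, including S. pneumoniae 49619, S. aureus 29213, E. faecalis 29212 and E. coli 25922. Cumulative percentages of isolates were tabulated at each MIC.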

Experiment [7] concerns Proteus mirabilis. The experiment can be described thus: Antibacterial activity against Proteus mirabilis assessed as percent cumulative susceptible isolates at minimum inhibitory concentration of >=[…] by CLSI broth microdilution method. Also noted: scale not given: the % may be the effect or the level left.
Experiment [8] has as its system Enterococcus faecalis. Briefly: Antibacterial activity against Enterococcus faecalis assessed as percent cumulative susceptible isolates at minimum inhibitory concentration of 128 ug/ml by CLSI broth microdilution method. Also noted: scale not given: the % may be the effect or the level left.
Experiment [9] concerns Staphylococcus aureus. Briefly: Antibacterial activity against non-levofloxacin susceptible Staphylococcus aureus assessed as percent cumulative susceptible isolates at minimum inhibitory concentration of 0.5 ug/ml by CLSI broth microdilution method. Set-up: scale not given: the % may be the effect or the level left.
Experiment [10] deals with Staphylococcus aureus. The experiment can be described thus: Antibacterial activity against hospital-associated methicillin-resistant Staphylococcus aureus by CLSI M7-A7 broth microdilution method. In short, it runs like this:
as §1

The subject of experiment [11] is Stenotrophomonas maltophilia. The experiment can be described thus: Antibacterial activity against Stenotrophomonas maltophilia assessed as percent cumulative susceptible isolates at minimum inhibitory concentration of […] by CLSI broth microdilution method. Also noted: scale not given: the % may be the effect or the level left.
Experiment [12] deals with Proteus mirabilis. The experiment can be described thus: Antibacterial activity against Proteus mirabilis assessed as percent cumulative susceptible isolates at minimum inhibitory concentration of […] by CLSI broth microdilution method. Also noted: scale not given: the % may be the effect or the level left.
The subject of experiment [13] is Enterococcus faecalis. Briefly: Antibacterial activity against Enterococcus faecalis assessed as percent cumulative susceptible isolates at minimum inhibitory concentration of 0.06 ug/ml by CLSI broth microdilution method. Set-up: scale not given: the % may be the effect or the level left.
The subject of experiment [14] is Escherichia coli. The experiment can be described thus: Antibacterial activity against Escherichia coli assessed as percent cumulative susceptible isolates at minimum inhibitory concentration of 128 ug/ml by CLSI broth microdilution method. Also noted: scale not given: the % may be the effect or the level left.
Experiment [15] in a line: Ratio of fAUC (0 to 24 hrs) in in vitro PK/PD model at 750 mg to MIC for Streptococcus pneumoniae.
Experiment [16] deals with Staphylococcus aureus. Briefly: Antibacterial activity against Levofloxacin-susceptible Staphylococcus aureus assessed as percent cumulative susceptible isolates at minimum inhibitory concentration of <=0.008 ug/ml by CLSI broth microdilution method. Set-up: scale not given: the % may be the effect or the level left.
A short description of experiment [17]: Ratio of fAUC (0 to 24 hrs) in in vitro PK/PD model at 750 mg to MIC for penicillin-resistant Streptococcus pneumoniae.
Experiment [18] relates to Enterococcus faecium. Briefly: Antibacterial activity against Enterococcus faecium by CLSI M7-A7 broth microdilution method.
Experiment [19] has as its system Acinetobacter baumannii. The experiment can be described thus: Antibacterial activity against Acinetobacter baumannii by CLSI M7-A7 broth microdilution method.
Experiment [20] concerns Enterococcus faecium. Briefly: Antibacterial activity against Enterococcus faecium assessed as percent cumulative susceptible isolates at minimum inhibitory concentration of […] by CLSI broth microdilution method. Also noted: scale not given: the % may be the effect or the level left.
The subject of experiment [21] is Klebsiella pneumoniae. The experiment can be described thus: Antibacterial activity against Klebsiella pneumoniae assessed as percent cumulative susceptible isolates at minimum inhibitory concentration of 64 ug/ml by CLSI broth microdilution method. Also noted: scale not given: the % may be the effect or the level left.
The subject of experiment [22] is Pseudomonas aeruginosa. Briefly: Antibacterial activity against Pseudomonas aeruginosa assessed as percent cumulative susceptible isolates at minimum inhibitory concentration of 128 ug/ml by CLSI broth microdilution method. Also noted: scale not given: the % may be the effect or the level left.
Experiment [23] has as its system Klebsiella pneumoniae. The experiment can be described thus: Antibacterial activity against Klebsiella pneumoniae assessed as percent cumulative susceptible isolates at minimum inhibitory concentration of <=[…] by CLSI broth microdilution method. Also noted: scale not given: the % may be the effect or the level left.
Experiment [24] deals with Klebsiella pneumoniae. Briefly: Antibacterial activity against Klebsiella pneumoniae assessed as percent cumulative susceptible isolates at minimum inhibitory concentration of 0.03 ug/ml by CLSI broth microdilution method. Also noted: scale not given: the % may be the effect or the level left.
Experiment [25] deals with Staphylococcus epidermidis. Briefly: Antibacterial activity against methicillin-resistant Staphylococcus epidermidis assessed as percent cumulative susceptible isolates at minimum inhibitory concentration of […] by CLSI broth microdilution method. Set-up: scale not given: the % may be the effect or the level left.
The test system of experiment [26] is Staphylococcus aureus. The experiment can be described thus: Antibacterial activity against non-levofloxacin susceptible Staphylococcus aureus assessed as percent cumulative susceptible isolates at minimum inhibitory concentration of 2 ug/ml by CLSI broth microdilution method. Also noted: scale not given: the % may be the effect or the level left.
In experiment [27] the test system is Stenotrophomonas maltophilia. The experiment can be described thus: Antibacterial activity against Stenotrophomonas maltophilia assessed as percent cumulative susceptible isolates at minimum inhibitory concentration of 32 ug/ml by CLSI broth microdilution method. Also noted: scale not given: the % may be the effect or the level left.
The subject of experiment [28] is Staphylococcus aureus. Briefly: Antibacterial activity against Levofloxacin-susceptible Staphylococcus aureus assessed as percent cumulative susceptible isolates at minimum inhibitory concentration of 0.03 ug/ml by CLSI broth microdilution method. Set-up: scale not given: the % may be the effect or the level left.
In experiment [29] the test system is Enterococcus faecium. The experiment can be described thus: Antibacterial activity against Enterococcus faecium assessed as percent cumulative susceptible isolates at minimum inhibitory concentration of 0.06 ug/ml by CLSI broth microdilution method. Set-up: scale not given: the % may be the effect or the level left.
Experiment [30] concerns Proteus mirabilis. Briefly: Antibacterial activity against Proteus mirabilis assessed as percent cumulative susceptible isolates at minimum inhibitory concentration of 0.06 ug/ml by CLSI broth microdilution method. Set-up: scale not given: the % may be the effect or the level left.
In experiment [31] the test system is Staphylococcus epidermidis. The experiment can be described thus: Antibacterial activity against methicillin-susceptible Staphylococcus epidermidis assessed as percent cumulative susceptible isolates at minimum inhibitory concentration of 32 ug/ml by CLSI broth microdilution method. Also noted: scale not given: the % may be the effect or the level left. Put shortly: as §1

The test system of experiment [32] is Streptococcus pneumoniae. The experiment can be described thus: Antibacterial activity against penicillin-resistant Streptococcus pneumoniae assessed as percent cumulative susceptible isolates at minimum inhibitory concentration of 0.5 ug/ml by CLSI broth microdilution method. Set-up: scale not given: the % may be the effect or the level left.
Experiment [33] deals with Acinetobacter baumannii. The experiment can be described thus: Antibacterial activity against Acinetobacter baumannii assessed as percent cumulative susceptible isolates at minimum inhibitory concentration of 0.06 ug/ml by CLSI broth microdilution method. Set-up: scale not given: the % may be the effect or the level left.
The subject of experiment [34] is Streptococcus pneumoniae. Briefly: Antibacterial activity against Streptococcus pneumoniae assessed as percent cumulative susceptible isolates at minimum inhibitory concentration of 8 ug/ml by CLSI broth microdilution method. Set-up: scale not given: the % may be the effect or the level left.
Experiment [35] relates to Enterobacter cloacae. The experiment can be described thus: Antibacterial activity against Enterobacter cloacae assessed as percent cumulative susceptible isolates at minimum inhibitory concentration of 2 ug/ml by CLSI broth microdilution method. Also noted: scale not given: the % may be the effect or the level left.
The subject of experiment [36] is Escherichia coli. Briefly: Antibacterial activity against Escherichia coli assessed as percent cumulative susceptible isolates at minimum inhibitory concentration of 8 ug/ml by CLSI broth microdilution method. Also noted: scale not given: the % may be the effect or the level left.
Experiment [37] has as its system Streptococcus pneumoniae. Briefly: Antibacterial activity against Streptococcus pneumoniae assessed as percent cumulative susceptible isolates at minimum inhibitory concentration of 32 ug/ml by CLSI broth microdilution method. Set-up: scale not given: the % may be the effect or the level left. Put shortly:
as §1

The subject of experiment [38] is Staphylococcus epidermidis. Briefly: Antibacterial activity against methicillin-resistant Staphylococcus epidermidis assessed as percent cumulative susceptible isolates at minimum inhibitory concentration of 4 ug/ml by CLSI broth microdilution method. Set-up: scale not given: the % may be the effect or the level left.

On to `COc1c(N2C[C@@H](C)C[C@H](N)C2)ccc2c(=O)c(C(=O)O)cn(C3CC3)c12` [NEMONOXACIN], for which the Activity in experiment [1] turned out to be 95%; in experiment [2] it was 53.5%; in experiment [4], 100%; in [5], 99.3%; in experiment [6] it was 18.2%; in [7], 100%. The Activity came to 100% in experiment [8]; 19% in experiment [9]; 3.8% in experiment [11]; 24.2% in experiment [12]; 18.5% in [13]; 99.3% in experiment [14]. For the same compound, the Activity is 5.9% in experiment [16]; 15.8% in experiment [20]; 98.5% in [21]; 97.8% in experiment [22]; 0.5% in experiment [23]; 1% in [24]. Also, the Activity is 33.3% in [25]; 36.1% in [26]; 92.3% in experiment [27]; 78.3% in [28]; 7.9% in [29]. Also, the MIC90 is not below 4 µg/mL in [3], 128 µg/mL (≈ 345 µM) in experiment [18] and 1 µg/mL (≈ 2.69 µM) in [19]. In experiment [10], this compound came in with an MIC not below 4 µg/mL. Further, the RatioAUC/MIC in [15] and in experiment [17] was more than 393 in each case.
Regarding `C[C@H]1COc2c(N3CCN(C)CC3)c(F)cc3c(=O)c(C(=O)O)cn1c23.C[C@H]1COc2c(N3CCN(C)CC3)c(F)cc3c(=O)c(C(=O)O)cn1c23.O` [LEVOFLOXACIN], the Activity in [30] worked out at 33.3%; in experiment [31], 100%; in experiment [32] it was 53.1%; in experiment [33] it was 6.7%; in experiment [34] it was 99.5%; in experiment [35], 93.1%. Moreover, the figures for the Activity in experiment [36], in experiment [37] and in experiment [38] were 78.5%, 100% and 11.1%, respectively.
